Source: PubChem (several laboratories)
TbHK1 inh = Trypanosoma brucei hexokinase 1 inhibitors, primary screen, biochemical, G6PDH-coupled NADH absorbance, MLSCN library | hexokinase 1 [Trypanosoma brucei] | recombinant TbHK1, G6PDH-coupled NADH A340 | inhibition, % at 10 µM | 220,000 compounds, 0.11% hits | AID 1430, 2008;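 active means inhibition of 50% or more in the single-dose primary screen; inactive means inhibition below 50%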
M18AAP inhibitor = PfM18AAP inhibitors, malaria aminopeptidase, primary screen, biochemical, QFRET, recombinant enzyme; inhibition, % at 7.35 µM; 290,000 compounds, 1.2% hits; H-Glu-NHMec fluorogenic cleavage;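 active means inhibition above the campaign mean inhibition over all tested compounds plus 3 SD, cut at about 28% in these data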;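 further: 0% = plate median of test compound wells and 100% = 2 mM ZnCl2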
TNF death inh = inhibitors of TNF-alpha triggered necroptosis, primary screen, cell-based, Jurkat FADD-/-, single concentration; activation (protection from cell death), % at 10 µM; Jurkat FADD-/- TNF necroptosis rescue, ATP luminescence, 24 h; 0 = TNF only, 100 = no-TNF cells; 220,000 compounds, 0.068% hits; AID 463075, 2010;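 active means activation, meaning protection from cell death, of at least 50% relative to plate controls; inactive means activation below 50%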;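 further: necroptosis triggered by 40 ng/mL TNF-alpha added together with compound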
Hep lipid drop = inhibitors of hepatocyte lipid droplet formation, primary screen, imaging, high-throughput imaging, BODIPY stain; AML12 mouse hepatocytes, oleate lipid droplets; inhibition, % at 6.5 µM; 240,000 compounds, 0.4% hits; AID 1656, 2009;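 active means lipid droplet intensity inhibited by at least 50%, with more than 500 cells counted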
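Assay system: AML12 hepatocytes (mouse) / Also added: 100 µM oleic acid challenge / Times: overnight treatment with compound plus oleate / Detection: high-content imaging of BODIPY-stained droplets and DAPI nuclei / Evaluation: % inhibition of lipid droplet signal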
L929 necroptosis = inhibitors of zVAD-triggered necroptosis, primary screen, L929 cells; AID 1377, 2008; viability rescue, % at 10 µM; 220,000 compounds, 0.38% hits; L929 zVAD necroptosis rescue, ATP luminescence, 24 h; with zVAD 60 µM;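 active means activation, scaled between plate controls, above about 75%, limit read from the data; inactive means activation under that limit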;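 further: 0% = zVAD with DMSO and 100% = DMSO alone without zVAD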
RBBP9 inh = human RBBP9 inhibitors, primary screen, biochemical, fluorescence polarization, FP-Rh probe, HTS; Serine hydrolase RBBP9 (Homo sapiens), O75884; recombinant RBBP9; inhibition, % at 7.94 µM; 220,000 compounds, 0.2% hits;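 active means inhibition above the campaign mean of all tested compounds plus 3 SD, cut at about 14% in these data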;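 further: plate controls were DMSO wells with RBBP9 for no effect and wells lacking RBBP9 protein for full effect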
Target sequence (O75884 whole entry, looked up): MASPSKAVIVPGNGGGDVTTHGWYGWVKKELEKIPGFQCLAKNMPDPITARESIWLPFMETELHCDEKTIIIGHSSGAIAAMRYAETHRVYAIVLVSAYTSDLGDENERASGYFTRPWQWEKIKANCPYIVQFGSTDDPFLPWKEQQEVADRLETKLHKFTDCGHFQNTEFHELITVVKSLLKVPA
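Controls: DMSO-treated enzyme wells and wells lacking RBBP9 | Material: RBBP9 protein | Technique: Fluorescence polarization | Replication: Single well per compound, no replicates | Buffer or medium: Tris-NaCl-Pluronic buffer, pH 8.0 | Timing: 30 min compound preincubation, 45 min probe labeling, 25 °C | Read-out basis: Percent inhibition from mP, scaled between DMSO and no-protein wells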
Hep lipid conf = hepatocyte lipid droplet accumulation inhibitors, confirmation, imaging, AML12 mouse hepatocytes, single concentration, high-content; shares compounds with Hep lipid drop; BODIPY lipid droplet imaging; droplets induced with 100 µM oleic acid; inhibition, % at 5.2 µM; 870 compounds, 65% hits; AID 463183, 2010;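 active means inhibition of lipid droplet metric at least 50%, with more than 300 cells in each of four replicates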;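 further: plate controls were DMSO with oleic acid for no effect and 5 µM Triacsin-C for full effect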
AML12 tox img = AML12 hepatocyte cytotoxicity, counter-screen for hepatic lipid droplet formation project, imaging, DAPI nuclear morphology imaging. shares compounds with Hep lipid drop. AML12 mouse hepatocytes; hits give high values; cells fed 100 µM oleate overnight. z-score at 5 µM. 870 compounds, 3% hits; in the data active means z-score above about 6.3;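 further: compound exposure lasted overnight at 37 °C before fixation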
AML12 tox conf = AML12 hepatocyte cytotoxicity, confirmation, cytotoxicity control for hepatic lipid droplet formation project, cell-based, single concentration; shares compounds with Hep lipid drop; AML12 mouse hepatocyte viability, ATP luminescence; cells loaded with 100 µM oleic acid; cytotoxicity, % at 50 µM; 530 tested, under 10 active; AID 463219, 2010;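 active means cytotoxicity above 50% in each of four replicates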;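 further: compound exposure lasted overnight at 37 °C before the ATP read; 0% = DMSO-treated cells and 100% = wells with no cells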
Active calls of the source: *. Hits are enriched below; roughly 2% of the tested compounds scored in any of these assays.

O=C(N/N=C/c1c[nH]c2ccccc12)c1cccc(O)c1 was read as M18AAP inhibitor 3 and Hep lipid drop -12.
Screening Cn1c(=O)c(C(=O)COC(=O)c2cc(C3CC3)nc3ccccc23)c(N)n(Cc2ccccc2)c1=O returned TbHK1 inh -7, M18AAP inhibitor 2, TNF death inh 3, Hep lipid drop 55*, L929 necroptosis 2, RBBP9 inh -14, Hep lipid conf 82* and AML12 tox img -0.96.
`S=C(NCC1CCCO1)N1CCN(Cc2ccccc2Cl)CC1` (stereo unspecified) gave TbHK1 inh -1, M18AAP inhibitor 2, TNF death inh 1, Hep lipid drop -6, L929 necroptosis 19 and RBBP9 inh -4.
N/C(=N\c1nc2c(c(=O)[nH]1)CCCC2)Nc1ccc(Oc2ccccc2)cc1 was read as TbHK1 inh -2, M18AAP inhibitor 3, TNF death inh -2, Hep lipid drop 61*, L929 necroptosis -1, RBBP9 inh -6, Hep lipid conf 41 and AML12 tox img 1.1.
For Cc1occc1C(=O)NCCCCNC(=O)c1ccoc1C the results were TbHK1 inh 6, M18AAP inhibitor -10, TNF death inh 0, Hep lipid drop 9, L929 necroptosis 0 and RBBP9 inh -4.
`Cc1ccc(C(=O)Nc2ccccc2N2CCCC2)cc1` gave M18AAP inhibitor 5 and Hep lipid drop -4.
Cc1ccc(SCc2cc(=O)c3c(=O)n(-c4ccccc4)[nH]c3[nH]2)cc1 was read as TbHK1 inh -4, M18AAP inhibitor 3, TNF death inh 0, Hep lipid drop -33, L929 necroptosis 1 and RBBP9 inh -3.
Screening CCOc1ccccc1NC(=O)N1CCCC1C(=O)Nc1ccc(-n2cnnn2)c(C)c1 (stereo unspecified) returned TbHK1 inh 2, M18AAP inhibitor 2, TNF death inh 2, Hep lipid drop 74*, L929 necroptosis 2, RBBP9 inh -8, Hep lipid conf 97*, AML12 tox img 0.38 and AML12 tox conf -4.
Screening COc1ccc(C(C(=O)NC(C)(C)C)N(Cc2cccs2)C(=O)CCC(=O)Nc2cc(C)on2)cc1 (stereo unspecified) returned TbHK1 inh -3, M18AAP inhibitor -1, TNF death inh 1, Hep lipid drop 107*, L929 necroptosis 0, RBBP9 inh 8, Hep lipid conf 88*, AML12 tox img -0.52 and AML12 tox conf 7.
Screening CCc1ccc(OCc2ccc(C(=O)O)o2)cc1 returned M18AAP inhibitor -9, Hep lipid drop 59*, Hep lipid conf 16 and AML12 tox img -0.027.
`c1cc2c3c(cccc3c1)NC1(CCC3(CC1)Nc1cccc4cccc(c14)N3)N2` gave TbHK1 inh -39, M18AAP inhibitor -5, TNF death inh -20, Hep lipid drop 51*, L929 necroptosis 4, RBBP9 inh 8, Hep lipid conf 14 and AML12 tox img 0.33.
For COc1cc(C2N3CC4(C)CN2CC(C)(C3)C4)ccc1O (stereo unspecified) the results were TbHK1 inh -41, M18AAP inhibitor 3, TNF death inh -1, Hep lipid drop 92*, L929 necroptosis 0, RBBP9 inh 3, Hep lipid conf 5 and AML12 tox img -1.6.
Screening COc1cc(NC(=O)Cc2nn(C)c(=O)c3ccccc23)cc(OC)c1OC returned TbHK1 inh 2, M18AAP inhibitor 4, TNF death inh -4, Hep lipid drop -3, L929 necroptosis 0 and RBBP9 inh 2.
